Source: ChEMBL document CHEMBL4002591 (J Med Chem, 2017)
Active and inactive are the calls of the source. No cut-off for these calls is given here.

How the values were obtained:
[1] = target: Poly [ADP-ribose] polymerase 2 (Homo sapiens, UniProt Q9UGN5); assay: Inhibition of recombinant human N-terminal GST-tagged PARP2 (2 to 583 residues) expressed in baculovirus infected Sf9 cells measured after 1 hr by chemiluminescence assay
DLD-1 = assay: Anti-proliferative activity against human DLD1 cells assessed as inhibition of colony formation at 1 uM measured after 18 days under normal serum condition by trypan blue staining based light microscopic analysis; format: functional, cell-based
In short: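 DLD-1 colony-forming assay under normal serum: 1000 cells/well, with 1.0 µM or 100 nM compound, or a 1% DMSO (v/v) vehicle control. Colonies were counted, n = 3.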

[2] = target: T1, Poly [ADP-ribose] polymerase tankyrase-1 (Homo sapiens, UniProt O95271); assay: Inhibition of recombinant human N-terminal GST-tagged TNKS1 (1001 to 1327 residues) expressed in baculovirus infected sf9 cells using TACS-Sapphire as substrate measured after 30 mins by colorimetric assay
T1 sequence (O95271 whole entry): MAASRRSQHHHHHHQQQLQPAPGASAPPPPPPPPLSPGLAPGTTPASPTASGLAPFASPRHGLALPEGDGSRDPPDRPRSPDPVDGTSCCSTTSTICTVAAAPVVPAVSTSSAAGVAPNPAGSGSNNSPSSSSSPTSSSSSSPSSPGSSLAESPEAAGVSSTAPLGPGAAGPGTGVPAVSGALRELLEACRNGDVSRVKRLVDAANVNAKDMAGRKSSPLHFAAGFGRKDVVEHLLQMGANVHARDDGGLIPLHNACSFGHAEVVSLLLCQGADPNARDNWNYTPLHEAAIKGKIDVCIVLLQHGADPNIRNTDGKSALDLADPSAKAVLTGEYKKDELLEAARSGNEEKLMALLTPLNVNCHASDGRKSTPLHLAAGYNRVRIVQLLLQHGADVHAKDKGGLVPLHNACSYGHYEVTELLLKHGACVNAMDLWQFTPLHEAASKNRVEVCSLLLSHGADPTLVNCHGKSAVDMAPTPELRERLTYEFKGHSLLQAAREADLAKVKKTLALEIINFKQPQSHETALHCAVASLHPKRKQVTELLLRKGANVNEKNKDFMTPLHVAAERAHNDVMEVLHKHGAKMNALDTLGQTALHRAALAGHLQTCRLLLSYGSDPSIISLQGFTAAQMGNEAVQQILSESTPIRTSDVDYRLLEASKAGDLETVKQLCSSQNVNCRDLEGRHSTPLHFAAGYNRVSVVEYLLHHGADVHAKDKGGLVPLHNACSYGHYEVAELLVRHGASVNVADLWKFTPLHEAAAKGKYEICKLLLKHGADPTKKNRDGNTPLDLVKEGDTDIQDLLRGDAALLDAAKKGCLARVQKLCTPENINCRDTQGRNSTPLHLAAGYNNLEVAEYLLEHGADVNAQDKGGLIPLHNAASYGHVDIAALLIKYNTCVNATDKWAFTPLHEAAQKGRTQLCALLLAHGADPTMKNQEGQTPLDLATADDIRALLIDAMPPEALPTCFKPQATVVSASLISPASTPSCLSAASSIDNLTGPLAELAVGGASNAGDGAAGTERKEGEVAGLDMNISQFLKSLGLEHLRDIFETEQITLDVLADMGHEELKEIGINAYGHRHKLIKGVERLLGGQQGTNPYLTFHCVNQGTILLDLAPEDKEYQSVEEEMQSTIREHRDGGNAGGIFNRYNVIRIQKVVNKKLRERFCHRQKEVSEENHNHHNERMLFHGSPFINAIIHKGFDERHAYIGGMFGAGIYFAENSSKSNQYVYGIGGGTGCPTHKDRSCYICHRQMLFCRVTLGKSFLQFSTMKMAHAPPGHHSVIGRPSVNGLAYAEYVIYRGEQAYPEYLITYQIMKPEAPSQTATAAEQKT

[3] = target: T2, Protein mono-ADP-ribosyltransferase PARP15 (Homo sapiens, UniProt Q460N3); assay: Inhibition of PARP15 (unknown origin)
T2 sequence (Q460N3 whole entry): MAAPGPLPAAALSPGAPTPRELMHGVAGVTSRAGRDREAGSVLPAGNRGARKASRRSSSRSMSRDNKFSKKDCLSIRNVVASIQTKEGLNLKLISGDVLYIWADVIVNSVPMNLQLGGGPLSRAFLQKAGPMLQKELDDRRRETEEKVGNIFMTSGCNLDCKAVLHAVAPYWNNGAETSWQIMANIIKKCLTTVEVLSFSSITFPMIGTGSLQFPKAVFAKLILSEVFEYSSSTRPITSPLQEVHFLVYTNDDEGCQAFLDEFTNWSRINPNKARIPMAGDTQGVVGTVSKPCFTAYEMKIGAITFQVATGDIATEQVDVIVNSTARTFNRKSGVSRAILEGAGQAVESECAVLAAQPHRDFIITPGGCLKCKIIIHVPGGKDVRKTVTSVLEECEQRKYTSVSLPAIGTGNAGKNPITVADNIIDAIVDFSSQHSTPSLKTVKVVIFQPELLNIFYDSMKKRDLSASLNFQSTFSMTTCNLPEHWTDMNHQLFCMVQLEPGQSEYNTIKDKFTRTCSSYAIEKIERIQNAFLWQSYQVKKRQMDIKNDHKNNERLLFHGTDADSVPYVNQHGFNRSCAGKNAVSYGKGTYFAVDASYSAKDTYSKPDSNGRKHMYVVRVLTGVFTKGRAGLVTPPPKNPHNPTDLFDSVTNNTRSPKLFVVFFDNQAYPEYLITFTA

HEK293 = assay: Cytotoxicity against HEK293 cells by light microscopic analysis; format: cell-based; details: human
In short: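 Viability of TCF/LEF reporter HEK293 cells was checked by light microscopy during the Wnt-signaling reporter assay.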

[4] = target: Protein mono-ADP-ribosyltransferase PARP14 (Homo sapiens, UniProt Q460N5); assay: Inhibition of PARP14 (unknown origin)
Sequence of Protein mono-ADP-ribosyltransferase PARP14 (Q460N5 whole entry): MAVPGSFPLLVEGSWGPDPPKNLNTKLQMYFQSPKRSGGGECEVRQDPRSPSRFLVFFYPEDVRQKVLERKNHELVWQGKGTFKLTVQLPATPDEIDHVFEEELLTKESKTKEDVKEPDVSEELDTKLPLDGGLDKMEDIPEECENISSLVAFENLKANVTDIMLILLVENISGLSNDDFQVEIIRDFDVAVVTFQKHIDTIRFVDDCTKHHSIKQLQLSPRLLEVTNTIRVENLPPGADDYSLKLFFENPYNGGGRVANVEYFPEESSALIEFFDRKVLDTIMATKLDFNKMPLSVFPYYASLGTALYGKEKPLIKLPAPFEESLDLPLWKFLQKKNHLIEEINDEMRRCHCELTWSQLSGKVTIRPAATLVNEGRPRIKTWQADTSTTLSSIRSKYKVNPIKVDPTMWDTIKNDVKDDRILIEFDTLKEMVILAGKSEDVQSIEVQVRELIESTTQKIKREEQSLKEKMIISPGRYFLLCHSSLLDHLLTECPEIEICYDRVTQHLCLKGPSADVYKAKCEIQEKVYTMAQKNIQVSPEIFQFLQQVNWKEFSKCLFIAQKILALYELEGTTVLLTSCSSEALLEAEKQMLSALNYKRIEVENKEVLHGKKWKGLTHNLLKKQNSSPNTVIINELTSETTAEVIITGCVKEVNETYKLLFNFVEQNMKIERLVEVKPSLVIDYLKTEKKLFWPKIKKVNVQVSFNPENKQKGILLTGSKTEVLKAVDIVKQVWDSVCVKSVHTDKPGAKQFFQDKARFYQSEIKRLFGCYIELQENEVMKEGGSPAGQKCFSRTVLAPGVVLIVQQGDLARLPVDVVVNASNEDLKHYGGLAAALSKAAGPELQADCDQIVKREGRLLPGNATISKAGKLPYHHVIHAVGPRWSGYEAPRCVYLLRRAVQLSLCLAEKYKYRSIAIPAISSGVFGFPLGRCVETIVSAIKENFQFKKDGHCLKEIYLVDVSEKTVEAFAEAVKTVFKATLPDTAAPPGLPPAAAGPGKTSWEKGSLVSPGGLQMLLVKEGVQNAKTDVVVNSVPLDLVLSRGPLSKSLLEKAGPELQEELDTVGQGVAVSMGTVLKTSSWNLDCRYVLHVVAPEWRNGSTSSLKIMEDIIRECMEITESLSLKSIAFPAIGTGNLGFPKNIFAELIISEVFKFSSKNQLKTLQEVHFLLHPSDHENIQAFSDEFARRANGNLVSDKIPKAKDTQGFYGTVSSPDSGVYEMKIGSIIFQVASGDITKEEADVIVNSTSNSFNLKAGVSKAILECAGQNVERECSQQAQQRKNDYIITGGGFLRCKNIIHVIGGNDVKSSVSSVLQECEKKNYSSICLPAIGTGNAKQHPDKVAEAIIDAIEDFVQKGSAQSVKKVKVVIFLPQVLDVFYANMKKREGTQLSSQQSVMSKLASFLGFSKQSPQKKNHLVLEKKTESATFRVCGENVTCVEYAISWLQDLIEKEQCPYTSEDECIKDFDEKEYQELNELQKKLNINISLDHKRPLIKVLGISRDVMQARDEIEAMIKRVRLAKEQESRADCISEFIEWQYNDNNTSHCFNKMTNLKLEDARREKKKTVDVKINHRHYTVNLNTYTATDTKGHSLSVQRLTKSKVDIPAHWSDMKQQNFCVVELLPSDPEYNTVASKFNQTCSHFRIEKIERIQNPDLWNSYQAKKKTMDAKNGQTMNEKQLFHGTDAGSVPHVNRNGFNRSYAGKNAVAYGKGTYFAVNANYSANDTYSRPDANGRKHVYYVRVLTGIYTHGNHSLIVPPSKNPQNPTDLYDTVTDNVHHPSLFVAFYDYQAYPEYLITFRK

Sequence of Poly [ADP-ribose] polymerase 2 (Q9UGN5 whole entry, the tested form may be a part): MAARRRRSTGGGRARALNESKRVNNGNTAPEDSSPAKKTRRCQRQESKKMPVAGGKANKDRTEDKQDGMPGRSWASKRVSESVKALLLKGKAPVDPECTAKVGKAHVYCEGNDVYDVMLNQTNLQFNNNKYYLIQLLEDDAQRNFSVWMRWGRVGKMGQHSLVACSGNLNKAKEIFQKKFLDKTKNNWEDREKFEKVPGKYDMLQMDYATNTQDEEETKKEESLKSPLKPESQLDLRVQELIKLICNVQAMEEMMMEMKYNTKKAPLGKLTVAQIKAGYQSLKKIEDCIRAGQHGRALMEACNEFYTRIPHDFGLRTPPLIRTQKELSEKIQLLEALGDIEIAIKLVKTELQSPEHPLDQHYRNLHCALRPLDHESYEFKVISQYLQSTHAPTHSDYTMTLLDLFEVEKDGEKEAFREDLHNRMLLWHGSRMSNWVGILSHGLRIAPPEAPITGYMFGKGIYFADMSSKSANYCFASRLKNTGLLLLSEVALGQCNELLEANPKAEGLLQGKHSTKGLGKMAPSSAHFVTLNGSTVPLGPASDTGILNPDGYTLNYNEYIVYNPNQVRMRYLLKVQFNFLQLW

| SMILES | IC50 [1] [µM] | inhibition (DLD-1) | IC50 [2] [µM] | IC50 [3] [µM] | Activity (HEK293) | IC50 [4] [µM] |
| --- | --- | --- | --- | --- | --- | --- |
| Cc1cccc2c(=O)[nH]c(CCC(=O)Nc3ccc(C(=O)Nc4cccc5cccnc45)cc3)nc12 | 11.6 | Active | 0.0051 | > 100 | Non-Toxic | > 100 |
| O=C(CCc1nc2ccccc2c(=O)[nH]1)Nc1ccc(C(=O)Nc2cccc3cccnc23)cc1 | 6.9 | Active | 0.0091 | > 100 | Non-Toxic | > 100 |
